Experiment: Toxicity liver stage against HepG2, at 10uM
Format: cell-based
Set-up: test concentration 10 uM, cell line HepG2-A16-CD81EGFP
Details: human, HepG2-A16-CD81EGFP cells; read-out: INHIBITION
How it was run: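 Uninfected HepG2-A16-CD81EGFP cells, 3 × 10^3 per well, 1536-well, plated on prespotted compound at 10 μM final, parasite-free screening media added to match infected plates; puromycin 10 μM positive, DMSO 0.5% negative; run in parallel with 48 h PbLuc assay at 37 °C, 5% CO2; viability by CellTiter-Glo luminescence, normalized to controls.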

Q: Which cytotoxicity at 10 µM does the source give for CC(O)CNCc1ccccc1C(F)(F)F (stereo not given) here?
A: -3.3%

Q: With NC(=O)C1CCN(C(=O)Cc2cnc(-c3c(Cl)cccc3Cl)s2)CC1 as the compound, how does the cytotoxicity at 10 µM read?
A: -2.23%

Q: For COCCn1cc(CC(=O)Nc2c(C)nn(C)c2C)c2ccccc21, which cytotoxicity at 10 µM is on record?
A: 1.18%

Q: Which cytotoxicity at 10 µM does the source give for Cc1csc(NC(=O)Cn2nc(C)ccc2=O)n1 here?
A: -5.7%

Q: Which cytotoxicity at 10 µM does the source give for CC(C)(CO)CNC(=O)c1ccnn1-c1ccc2ccccn12 here?
A: 15.8%

Q: With COCCN1C(=O)C2(CCC(C(=O)Nc3ccccn3)CC2)N=C1C (stereo not given) as the compound, how does the cytotoxicity at 10 µM read?
A: 10.7%

Q: For COc1cccc(CN2CCC3(CCN(c4ncc(C)cn4)C3)C2=O)c1 (stereo not given), which cytotoxicity at 10 µM is on record?
A: -0.265%

Q: For Cc1ccc(C(=O)N2CC[C@@H]3[C@H]2CCC(=O)N3CC2CC2)o1, which cytotoxicity at 10 µM is on record?
A: -0.419%

Q: For CN1C(=O)CC(c2cnn(C)c2)C12CCN(C(=O)c1ccc[nH]1)CC2 (stereo not given), which cytotoxicity at 10 µM is on record?
A: 6.74%

Q: For c1cc(CNCC2Cn3nncc3CO2)cs1 (stereo not given), which cytotoxicity at 10 µM is on record?
A: 6.13%

Q: With COCc1nc2c(o1)CN(C(=O)NCc1ccccc1)C2 as the compound, how does the cytotoxicity at 10 µM read?
A: 10.6%

Q: Which cytotoxicity at 10 µM does the source give for CC(=O)N1CC2(CCN(C(=O)N(C)C)CC2)c2cc(C)ccc21 here?
A: 7.7%

Q: Which cytotoxicity at 10 µM does the source give for O=C(NCCCn1cccn1)c1nnc2ccccc2n1 here?
A: 0.14%

Q: With CCN(CC)c1nc(C)cc(C(=O)Nc2cnn(CC)c2)n1 as the compound, how does the cytotoxicity at 10 µM read?
A: -16.4%

Q: Which cytotoxicity at 10 µM does the source give for Cn1nc(C2CNCCO2)cc1CCOc1cccc(C(F)(F)F)c1 (stereo not given) here?
A: -1.02%

Q: Which cytotoxicity at 10 µM does the source give for Nc1nccc(C2CCCN2CCc2ccccc2)n1 (stereo not given) here?
A: 3.38%

Q: For CCn1cc(S(=O)(=O)NCC2(N3CCOCC3)CCCCC2)c(C)n1, which cytotoxicity at 10 µM is on record?
A: -27.5%

Q: Which cytotoxicity at 10 µM does the source give for O=C(C[S+]([O-])Cc1csc(C2CCCC2)n1)Nc1ccccc1 (stereo not given) here?
A: -42.3%

Q: With Cc1ccc(C(=O)N2CCCC(N(C)C(=O)OC(C)(C)C)C2)o1 (stereo not given) as the compound, how does the cytotoxicity at 10 µM read?
A: -54%

Q: Which cytotoxicity at 10 µM does the source give for CS(=O)(=O)c1cc(C(=O)NS(=O)(=O)Cc2ccc(F)cc2)ccc1Cl here?
A: -3.38%

Q: With CN1CCN(c2ccc(F)cc2NC(=O)NCCn2ccnc2)CC1 as the compound, how does the cytotoxicity at 10 µM read?
A: 1.69%

Q: Which cytotoxicity at 10 µM does the source give for O=C(c1ccccc1F)N(CCCO)S(=O)(=O)c1cccs1 here?
A: 4.95%

Q: With CC(C)(C)c1ncc(CNCC2CN(C3CC3)CCO2)s1 (stereo not given) as the compound, how does the cytotoxicity at 10 µM read?
A: 0.948%

Q: With Cc1cc(N(Cc2cccnc2)C2CC2)n2nc(C(F)(F)F)nc2n1 as the compound, how does the cytotoxicity at 10 µM read?
A: -1.95%

Q: For CC(C)CC(N)C1=NC(=C2N=CN=N2)NO1 (stereo not given), which cytotoxicity at 10 µM is on record?
A: 10.6%

Q: With COc1ccc(C2CCN(Cc3cscn3)CC2)cc1 as the compound, how does the cytotoxicity at 10 µM read?
A: -0.243%

Q: With NC(=O)CN1CCCN(C(=O)c2ccc(SC(F)F)cc2)CC1 as the compound, how does the cytotoxicity at 10 µM read?
A: -6.08%

Q: For CCCNC(=O)CN(C)C1CCN(c2ccc(Cl)cc2)CC1, which cytotoxicity at 10 µM is on record?
A: 1.41%

Q: For N#Cc1ccc(CCC(=O)N2CCC(CN3CCOCC3)CC2)cc1, which cytotoxicity at 10 µM is on record?
A: -4.97%

Q: With CCn1nc2c(cc1=O)CN(c1nc3ccccc3s1)CC2 as the compound, how does the cytotoxicity at 10 µM read?
A: 7.5%

Q: For CN(Cc1cnn(C)c1)C(=O)CCS(=O)(=O)c1ccc2c(c1)OCCO2, which cytotoxicity at 10 µM is on record?
A: -17%

Q: Which cytotoxicity at 10 µM does the source give for FC(F)Oc1ccc(CN2CCOC3(CCOCC3)C2)cc1Cl here?
A: -6.58%

Q: For COCC1CCCN(CCCc2cccc(OC)c2)C1 (stereo not given), which cytotoxicity at 10 µM is on record?
A: 2.41%

Q: For CCSCCC(=O)NCCn1nc2ccccn2c1=O, which cytotoxicity at 10 µM is on record?
A: -9.53%

Q: Which cytotoxicity at 10 µM does the source give for CCc1sc(C(=O)NC2CC2)cc1C here?
A: 14.5%

Q: Which cytotoxicity at 10 µM does the source give for CC(C)c1ncc2c(n1)CN(Cc1cccc3c1OCCO3)CC2 here?
A: -4.34%

Q: For CCC(CC)c1cc(CNC(=O)N2CCC[C@@H]2CO)on1, which cytotoxicity at 10 µM is on record?
A: -5.16%

Q: With O=C(NCCCn1nc2ccccn2c1=O)NCCC1CCC1 as the compound, how does the cytotoxicity at 10 µM read?
A: 5.47%

Q: For NC(=O)CCC1CCCN(c2ccc3c(Cl)ccnc3c2F)C1 (stereo not given), which cytotoxicity at 10 µM is on record?
A: 29.6%

Q: With CCc1nnc2n1CC(CNCC1CCCC1)CC2 (stereo not given) as the compound, how does the cytotoxicity at 10 µM read?
A: -3.98%

Q: With CCC(CC)NC(=O)CN1CCN(C(=O)N(C)C)CC1 as the compound, how does the cytotoxicity at 10 µM read?
A: -3.7%

Q: With Cn1cc(NC(=O)Nc2cccc3cccnc23)ccc1=O as the compound, how does the cytotoxicity at 10 µM read?
A: -9.22%

Q: Which cytotoxicity at 10 µM does the source give for CN1CCN(C(=O)c2occc2CN2C(=O)Cc3ccccc32)CC1 here?
A: -1.89%

Q: Which cytotoxicity at 10 µM does the source give for CC(C)c1noc(C(C)S(=O)(=O)CC(=O)N2CCCC2)n1 (stereo not given) here?
A: 4.23%

Q: For CS(=O)(=O)Cc1ccc(C(=O)Nc2ccc3c(c2)C(=O)NC3)cc1, which cytotoxicity at 10 µM is on record?
A: 10.8%

Q: With CC(C)c1noc(CCNC(=O)N2CCSC(C(C)C)C2)n1 (stereo not given) as the compound, how does the cytotoxicity at 10 µM read?
A: -2.65%

Q: Which cytotoxicity at 10 µM does the source give for CC(C)Sc1ccc(C(C)NC(=O)CNS(C)(=O)=O)cc1 (stereo not given) here?
A: 3.92%

Q: For CCc1cnc(CNC(=O)N2CCCC(C(=O)NC)C2)s1 (stereo not given), which cytotoxicity at 10 µM is on record?
A: 19.8%

Q: Which cytotoxicity at 10 µM does the source give for CC(CCc1ccccc1)N1CCC(C(=O)Nc2cnccn2)CC1 (stereo not given) here?
A: 13.2%

Q: With CCS(=O)(=O)N(C)CCCNC(=O)c1cc(Cl)cc2cccnc12 as the compound, how does the cytotoxicity at 10 µM read?
A: 15%

Q: Which cytotoxicity at 10 µM does the source give for CC(NC(=O)NCc1cccnc1N(C)C)c1cccs1 (stereo not given) here?
A: 1.76%

Q: Which cytotoxicity at 10 µM does the source give for CC(c1cccc(Cl)c1)N(C)CCS(=O)(=O)CCC(N)=O (stereo not given) here?
A: -45.8%

Q: For O=C(CN1CCSCC1c1ccccc1)N1CCCC1 (stereo not given), which cytotoxicity at 10 µM is on record?
A: 7.34%

Q: With CC(C)Sc1ccc(C(C)NC(=O)Cn2cccnc2=O)cc1 (stereo not given) as the compound, how does the cytotoxicity at 10 µM read?
A: 16.8%

Q: For O=C(c1cc[nH]n1)N1CCCC1C1CCN(Cc2ccccc2)CC1 (stereo not given), which cytotoxicity at 10 µM is on record?
A: 1.98%
